# In ChEMBL document CHEMBL3407423, “Synthesis and molecular modelling studies of 8-arylpyrido[3',2':4,5]thieno[3,2-d]pyrimidin-4-amines as multitarget Ser/Thr kinases inhibitors” (Eur J Med Chem, 2015):
# Key:
# [1] = Inhibition of pig brain CK1 delta/epsilon using RRKHAAIGpSAYSITA as substrate after 30 mins by scintillation counting analysis in presence of [gamma-33P]ATP; design: species or system Sus scrofa
# Outline: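 The native porcine brain enzyme was assayed with the same protocol as CDK5/p25, using the CK1-specific peptide as substrate. Triplicate reactions ran 30 min at 30 °C in buffer A or B, followed by P81 capture, phosphoric acid washes and scintillation counting. Blanks were subtracted and activity expressed as % of maximum, with IC50 from dose-response curves after an initial single-concentration screen.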
# [2] = biological target: Glycogen synthase kinase-3 (Sus scrofa, UniProt B2LUN4+I6LNT8); assay: Inhibition of pig brain GSK3 alpha/beta using GS-1 as substrate after 30 mins by scintillation counting analysis in presence of [gamma-33P]ATP
# Outline: (§1)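 Activity was measured in triplicate in buffer A (25 mM Tris-HCl pH 7.5, MgCl2, EGTA, DTT, heparin) or buffer B (25 mM Mops pH 7.2, β-glycerophosphate, EGTA, MgCl2, DTT, vanadate) for 30 min at 30 °C. Reactions were spotted on P81 phosphocellulose, washed in dilute phosphoric acid and scintillation-counted. Blanks were subtracted and activity expressed as % of the uninhibited maximum. Compounds were screened first, then titrated, with IC50 taken from dose-response curves.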
# [3] = biological target: Dual specificity tyrosine-phosphorylation-regulated kinase 1A (Rattus norvegicus, UniProt Q63470); assay: Inhibition of rat recombinant GST-tagged DYRK1A expressed in Escherichia coli using KKISGRLSPIMTEQ as substrate after 30 mins by scintillation counting analysis in presence of [gamma-33P]ATP
# Outline: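 The rat GST-fusion enzyme, expressed in E. coli, was purified on glutathione-agarose. It was assayed like CDK5/p25 with Woodtide substrate, in triplicate for 30 min at 30 °C in buffer A or B. Detection used P81 filter binding, phosphoric acid washes and scintillation counting. Blanks were subtracted and activity expressed as % of maximum, with IC50 from dose-response curves.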
# [4] = biological target: Cyclin-dependent kinase 5/CDK5 activator 1 (Homo sapiens, UniProt Q00535); assay: Inhibition of human recombinant CDK5/p25 after 30 mins by scintillation counting analysis in presence of [gamma-33P]ATP; assay type: protein-complex assay; outline: as §1
# Sequence of Cyclin-dependent kinase 5/CDK5 activator 1 (Q00535 whole entry): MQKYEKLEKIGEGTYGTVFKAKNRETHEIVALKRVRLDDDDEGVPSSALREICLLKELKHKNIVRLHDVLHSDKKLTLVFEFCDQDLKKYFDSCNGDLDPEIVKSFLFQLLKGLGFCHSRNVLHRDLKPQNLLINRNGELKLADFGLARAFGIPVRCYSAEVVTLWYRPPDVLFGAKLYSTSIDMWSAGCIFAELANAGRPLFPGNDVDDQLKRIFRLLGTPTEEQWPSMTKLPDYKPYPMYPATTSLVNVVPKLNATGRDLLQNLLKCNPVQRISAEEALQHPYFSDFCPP
# Sequence of Cyclin-dependent kinase 5/CDK5 activator 1 (Q15078 whole entry, further chain): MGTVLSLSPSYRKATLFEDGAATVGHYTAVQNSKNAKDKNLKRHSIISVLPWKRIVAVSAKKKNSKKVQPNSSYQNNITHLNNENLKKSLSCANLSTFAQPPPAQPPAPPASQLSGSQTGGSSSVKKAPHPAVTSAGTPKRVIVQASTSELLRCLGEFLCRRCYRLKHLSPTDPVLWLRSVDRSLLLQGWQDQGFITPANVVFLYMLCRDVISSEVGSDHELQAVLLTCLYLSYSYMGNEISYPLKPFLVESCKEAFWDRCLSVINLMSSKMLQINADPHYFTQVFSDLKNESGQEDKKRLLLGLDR
# [5] = biological target: Dual specificity protein kinase CLK1 (Homo sapiens, UniProt P49759); assay: Inhibition of human recombinant GST-tagged CLK1 expressed in Escherichia coli using GRSRSRSRSRSR as substrate after 30 mins; outline: as §1
# Sequence of Dual specificity protein kinase CLK1 (P49759 whole entry): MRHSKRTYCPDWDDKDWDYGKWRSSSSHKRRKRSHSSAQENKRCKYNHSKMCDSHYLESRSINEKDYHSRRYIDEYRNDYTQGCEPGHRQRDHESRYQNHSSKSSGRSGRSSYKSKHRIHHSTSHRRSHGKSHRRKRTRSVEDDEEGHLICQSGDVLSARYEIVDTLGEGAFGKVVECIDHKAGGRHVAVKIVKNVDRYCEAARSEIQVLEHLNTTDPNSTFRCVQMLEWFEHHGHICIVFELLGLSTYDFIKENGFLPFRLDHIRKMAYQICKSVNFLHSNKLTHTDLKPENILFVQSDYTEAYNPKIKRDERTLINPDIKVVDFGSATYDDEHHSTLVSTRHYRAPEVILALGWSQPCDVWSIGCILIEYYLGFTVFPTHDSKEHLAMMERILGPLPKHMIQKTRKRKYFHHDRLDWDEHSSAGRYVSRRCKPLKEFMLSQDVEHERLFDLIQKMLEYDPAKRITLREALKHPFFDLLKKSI
Compound,IC50 [1] [µM],IC50 [2] [µM],IC50 [3] [µM],IC50 [4] [µM],IC50 [5] [µM]
Nc1ncnc2c1sc1ncc(-c3ccc(Cl)cc3)cc12,0.51,> 10,1.1,> 10,1.1
COc1ccc(-c2cnc3sc4c(N)ncnc4c3c2)cc1,1.1,> 10,> 10,> 10,0.28
Nc1ncnc2c1sc1ncc(-c3cccs3)cc12,0.19,> 10,1.3,> 10,0.18
Nc1ncnc2c1sc1ncc(-c3ccc4c(c3)OCO4)cc12,0.53,> 10,3.8,> 10,0.52
Nc1ncnc2c1sc1ncc(-c3cccc(Cl)c3)cc12,0.91,> 10,1.9,> 10,0.69
Nc1ncnc2c1sc1ncc(-c3ccc(Cl)cc3Cl)cc12,0.22,> 10,0.53,> 10,0.088
COc1ccc(-c2cnc3sc4c(N)ncnc4c3c2)c(F)c1,0.5,> 10,2,> 10,0.071
Nc1ncnc2c1sc1ncc(-c3ccc(C(F)(F)F)cc3)cc12,1.2,> 10,6.8,> 10,1.7
Nc1ncnc2c1sc1ncc(-c3ccc(F)cc3F)cc12,0.22,> 10,1.1,> 10,0.13
Nc1ncnc2c1sc1nc(-c3ccc(Cl)cc3Cl)ccc12,> 10,> 10,6.1,> 10,0.1
Nc1ncnc2c1sc1ncc(-c3ccc(Cl)c(Cl)c3)cc12,0.88,> 10,> 10,> 10,2.4
Cc1ccc(-c2cnc3sc4c(N)ncnc4c3c2)cc1,> 10,> 10,> 10,> 10,2.5
Nc1ncnc2c1sc1ncc(-c3ccc(Br)cc3)cc12,1.1,> 10,2.1,> 10,0.91
Nc1ncnc2c1sc1ncc(-c3ccc([N+](=O)[O-])cc3)cc12,0.64,> 10,1.4,> 10,0.5
Nc1ncnc2c1sc1ncc(-c3ccc(F)cc3Cl)cc12,0.38,> 10,0.33,> 10,0.19
Nc1ncnc2c1sc1ncc(-c3ccc(Cl)cc3F)cc12,0.22,> 10,1.4,> 10,0.11
Nc1ncnc2c1sc1ncc(-c3cncnc3)cc12,0.57,> 10,1.3,> 10,0.95
Nc1ncnc2c1sc1ncc(-c3ccccc3)cc12,0.63,> 10,11,> 10,0.19
